The text below walks through data of ChEMBL document CHEMBL1133684, “Novel cannabinol probes for CB1 and CB2 cannabinoid receptors” (J Med Chem, 2000).

Bounds are passed on as bounds.

The target of test [1] is T1, Cannabinoid receptor 1 (Homo sapiens, UniProt P21554). Briefly: Binding affinity was determined for Cannabinoid receptor 1.
Test [2] addresses Cannabinoid receptor (Homo sapiens) (UniProt P34972+P21554). Briefly: Ratio of Ki of CB1 receptor to that of CB2 receptor. It is filed as protein assay.
The target in test [3] is T2, Cannabinoid receptor 2 (Homo sapiens, UniProt P34972). Nature of the test: Binding affinity was determined for Cannabinoid receptor 2. The method, boiled down:
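Radioligand displacement on P2 membrane preparations, filtration method. Test compounds kept as 1 mg/mL stocks in absolute ethanol at -20 °C.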

For test [4], the target named is T1, Cannabinoid receptor 1. Briefly: Compound was tested for inhibition of Adenylyl cyclase in cannabinoid receptor 1 (CB1).
The target of test [5] is T2, Cannabinoid receptor 2. Briefly: Binding affinity was determined for cannabinoid receptor 2. The method, boiled down:
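Radioligand displacement on P2 membrane preparations, filtration method. Test compounds kept as 1 mg/mL stocks in absolute ethanol at -20 °C. Displacement curves came from incubating the drugs with 1 nM [³H][…].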

T2 sequence (P34972 whole entry): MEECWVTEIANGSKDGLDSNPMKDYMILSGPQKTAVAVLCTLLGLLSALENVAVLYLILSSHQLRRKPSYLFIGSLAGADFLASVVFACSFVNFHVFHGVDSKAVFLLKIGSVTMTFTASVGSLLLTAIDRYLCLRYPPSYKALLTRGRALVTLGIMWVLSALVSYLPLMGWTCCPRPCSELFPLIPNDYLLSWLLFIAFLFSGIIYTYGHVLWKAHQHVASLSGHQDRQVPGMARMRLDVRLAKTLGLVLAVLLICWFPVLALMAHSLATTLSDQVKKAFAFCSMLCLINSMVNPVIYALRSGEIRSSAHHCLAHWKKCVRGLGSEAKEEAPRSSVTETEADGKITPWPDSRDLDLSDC
T1 sequence (P21554 whole entry): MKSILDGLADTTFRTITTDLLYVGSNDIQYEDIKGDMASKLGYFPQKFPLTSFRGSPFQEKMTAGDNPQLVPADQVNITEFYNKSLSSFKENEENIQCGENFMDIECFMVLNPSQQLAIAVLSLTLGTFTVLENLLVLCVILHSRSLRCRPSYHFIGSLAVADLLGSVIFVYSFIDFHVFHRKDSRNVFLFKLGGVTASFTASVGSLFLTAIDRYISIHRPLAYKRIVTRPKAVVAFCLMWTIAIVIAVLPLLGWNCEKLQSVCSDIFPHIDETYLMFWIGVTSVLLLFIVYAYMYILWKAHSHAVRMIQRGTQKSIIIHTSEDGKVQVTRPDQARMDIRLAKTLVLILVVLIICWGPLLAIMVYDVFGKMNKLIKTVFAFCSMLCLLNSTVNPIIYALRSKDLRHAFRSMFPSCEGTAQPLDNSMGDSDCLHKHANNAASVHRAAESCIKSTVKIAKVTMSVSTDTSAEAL
Sequence of Cannabinoid receptor (Homo sapiens) (P21554 whole entry, looked up): as the sequence (P21554 whole entry) above
Sequence of Cannabinoid receptor (Homo sapiens) (P34972 whole entry, looked up): as the sequence (P34972 whole entry) above

Usually Ki stands for a measure of affinity in units of concentration, obtained from inhibition or displacement. Turning to `CCCCCCC(C)(C)c1cc(O)c2c(c1)OC(C)(C)c1ccc(C(=O)OC)cc1-2`, the Ki at Cannabinoid receptor 1 [1] was 14 nM; at Cannabinoid receptor 2 [3], 3.8 nM. Moreover, the Ratio in test [2] turned out to be 3.7.

As for `CCCCCCC(C)(C)c1cc(O)c2c(c1)OC(C)(C)c1ccc(C)cc1-2`, the Ki on Cannabinoid receptor 1 [1] stood at 1 nM; at Cannabinoid receptor 1 [4] it was 2 nM; at Cannabinoid receptor 2 [5] it was 2.24 nM. The Ratio in test [2] is 0.4.

In the case of `CCCCCCC(C)(C)c1ccc2c(c1)OC(C)(C)c1ccc(C)cc1-2`, the results for the inhibitory constant (Ki) at Cannabinoid receptor 1 [1] and at Cannabinoid receptor 2 [3] were 434 nM and 167 nM, respectively. Further, the Ratio in test [2] turned out to be 2.6.

As for `CCCCCCC(C)(C)c1cc(OC)c2c(c1)OC(C)(C)c1ccc(C(=O)OC(C)C)cc1-2`, the Ki at Cannabinoid receptor 1 [1] and at Cannabinoid receptor 2 [3] was above 10000 nM throughout.

As to `CCCCCCC(C)(C)c1cc(OC)c2c(c1)OC(C)(C)c1ccc(C)cc1-2`, the Ki amounted to 681 nM on Cannabinoid receptor 1 [1] and 286 nM on Cannabinoid receptor 2 [3]. Also, the Ratio in test [2] was 2.4.

As for `CCCC(C)(C)c1ccc2c(c1)OC(C)(C)c1ccc(C(=O)OC)cc1-2`, the Ki on Cannabinoid receptor 1 [1] was above 10000 nM; on Cannabinoid receptor 2 [3], 611 nM. Also, in test [2], the Ratio was above 16.4.

For the compound `CCCC(C)(C)c1ccc2c(c1)OC(C)(C)c1ccc(CO)cc1-2`, the Ratio in test [2] stood at 3. The inhibitory constant (Ki) on Cannabinoid receptor 2 [3] came out at 67 nM.

With `CCCC(C)(C)c1cc(O)c2c(c1)OC(C)(C)c1ccc(C)cc1-2`, the Ki at Cannabinoid receptor 1 [1] is 42 nM; at Cannabinoid receptor 2 [3], 6 nM. For the same compound, in test [2], the Ratio worked out at 7.

In the case of `CCCCCCC(C)(C)c1cc(OC)c2c(c1)OC(C)(C)c1ccc(C(=O)OCc3ccccc3)cc1-2`, the Ki on Cannabinoid receptor 1 [1] and on Cannabinoid receptor 2 [3] was above 10000 nM each time.

Turning to `CCCC(C)(C)c1ccc(-c2cc(C)ccc2C(C)C)c(O)c1`, the Ki on Cannabinoid receptor 1 [1] amounted to 875 nM. Also, the Ratio in test [2] is 7.7.

With `CCCCCCC(C)(C)c1cc(OC)c2c(c1)OC(C)(C)c1ccc(C(=O)OCc3ccc4ccccc4c3)cc1-2`, the Ki on Cannabinoid receptor 1 [1] and on Cannabinoid receptor 2 [3] was above 10000 nM in each case.

On to `CCCCCCC(C)(C)c1ccc(-c2cc(C)ccc2C(C)C)c(O)c1`, for which affinity at Cannabinoid receptor 1 [1] was put at a Ki of 33 nM. Also, the Ratio in test [2] came out at 10.

In the case of `CCCCCCOC(=O)c1ccc2c(c1)-c1c(OC)cc(C(C)(C)CCCCCC)cc1OC2(C)C`, the Ki at Cannabinoid receptor 1 [1] and at Cannabinoid receptor 2 [3] was above 10000 nM throughout.

As to `CCCCCCC(C)(C)c1ccc2c(c1)OC(C)(C)c1ccc(CO)cc1-2`, the Ki was 2 nM at Cannabinoid receptor 1 [1] and 1 nM on Cannabinoid receptor 2 [3]. Also, the Ratio in test [2] worked out at 2.

As for `CCCCCCC(C)(C)c1cc(O)c2c(c1)OC(C)(C)c1ccc(CO)cc1-2`, the inhibitory constant (Ki) at Cannabinoid receptor 1 [1] worked out at 0.1 nM. Moreover, in test [2], the Ratio turned out to be 0.5.

Take `CCCCCCC(C)(C)c1ccc2c(c1)OC(C)(C)c1ccc(C(=O)OC)cc1-2`: the Ki is 558 nM at Cannabinoid receptor 1 [1] and 276 nM on Cannabinoid receptor 2 [3]. In addition, in test [2], the Ratio was 2.

With `CCCCCCC(C)(C)c1cc(OC)c2c(c1)OC(C)(C)c1ccc(C(=O)OCCC)cc1-2`, the Ki at Cannabinoid receptor 1 [1] is 1730 nM; at Cannabinoid receptor 2 [3], 214 nM. For the same compound, the Ratio in test [2] worked out at 8.1.

Consider `CCCCCCC(C)(C)c1cc(OC)c2c(c1)OC(C)(C)c1ccc(C(=O)OC)cc1-2`, for which the Ki is above 10000 nM at Cannabinoid receptor 1 [1] and 529 nM at Cannabinoid receptor 2 [3]. In test [2], the Ratio is above 18.9.
